Experimental data published in ChEMBL document CHEMBL3992520, “Development of the First Two-Pore Domain Potassium Channel TWIK-Related K+ Channel 1-Selective Agonist Possessing in Vivo Antinociceptive Activity” (J Med Chem, 2017).

Experiments:
[1] = target: T1, Potassium channel subfamily K member 2 (Homo sapiens) (UniProt O95069); experiment: Agonist activity at human TREK1 expressed in HEK293 cells assessed as increase in K+ current at 100 uM measured at +60 mV by whole-cell patch clamp method relative to control; format: cell-based
T1 sequence (whole entry): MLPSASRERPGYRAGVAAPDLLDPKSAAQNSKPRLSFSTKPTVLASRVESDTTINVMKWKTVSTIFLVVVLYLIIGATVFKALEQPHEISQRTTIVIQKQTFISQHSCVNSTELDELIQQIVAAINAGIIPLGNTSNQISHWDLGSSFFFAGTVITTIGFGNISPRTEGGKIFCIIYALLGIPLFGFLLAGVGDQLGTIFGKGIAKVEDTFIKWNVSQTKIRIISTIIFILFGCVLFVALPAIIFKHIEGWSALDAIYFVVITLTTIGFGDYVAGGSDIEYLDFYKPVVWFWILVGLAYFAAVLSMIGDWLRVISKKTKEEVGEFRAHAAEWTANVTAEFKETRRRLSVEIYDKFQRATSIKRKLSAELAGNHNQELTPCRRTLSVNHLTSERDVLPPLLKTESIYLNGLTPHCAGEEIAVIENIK
Procedure, shortened: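 Human TREK-1 (kcnk2) in pIRES2-eGFP was stably expressed in HEK-293 cells under G418 selection, and cells were used 4–48 h after plating. Bath (mM): 140 NaCl, 10 TEA-Cl, 5 KCl, 3 MgCl2, 1 CaCl2, 10 HEPES, pH 7.4. Pipette (mM): 155 KCl, 3 MgCl2, 5 EGTA, 10 HEPES, pH 7.2. Holding was −80 mV, with a step to −100 mV then a 400 ms ramp to +60 mV every 5 s. Read-out was the ratio Imax/I0 taken from I/V curves. Stocks were 20 mM in DMSO.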

[2] = target: T1, Potassium channel subfamily K member 2 (Homo sapiens); experiment: Agonist activity at human TREK1 expressed in xenopus oocytes assessed as increase in K+ current at 20 uM measured at 0 mV by double microelectrode method relative to control; format: cell-based
Mus musculus [3] = experiment: Antinociceptive activity in CD1 mouse assessed as inhibition of acetic acid-induced writhes at 10 mg/kg, sc pretreated for 15 mins followed by acetic acid challenge measured within 20 mins relative to control; format: functional
Procedure, shortened: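 Male CD1 mice (20-25 g), n=8 per group, dosed at 10 mg/kg s.c. or with vehicle (5% Tween 80 in 0.9% saline). Dosing was 15 min before i.p. 0.6% acetic acid (10 mL/kg). Abdominal writhes were counted for 20 min. Effect = (mean control writhes − mean test writhes)/mean control writhes ×100.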

Liver [4] = experiment: Drug level in rat liver microsomes treated with at 40 mM (E)-ethyl 2-cyano-3-(1H-indol-2-yl)acrylate measured after 24 hrs by HPLC analysis; format: ADME, microsome; conditions: 40000 µM
Procedure, shortened: (§1)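 Incubation mix: rat liver microsomes (20 mg/mL stock), phosphate buffer pH 7.4 and NADPH (40 mM stock). Drug was added from a 40 mM DMSO stock. Samples were vortexed and incubated at 37 °C with stirring.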

[5] = target: Potassium channel subfamily K member 9 (Homo sapiens) (UniProt Q9NPC2); experiment: Agonist activity at TASK3 (unknown origin) expressed in HEK293 cells assessed as increase in K+ current at 100 uM measured at +60 mV by whole-cell patch clamp method relative to control; format: cell-based
[6] = target: T2, Potassium channel subfamily K member 4 (Homo sapiens) (UniProt Q9NYG8); experiment: Agonist activity at TRAAK (unknown origin) expressed in HEK293 cells assessed as increase in K+ current at 100 uM measured at +60 mV by whole-cell patch clamp method relative to control; format: cell-based
T2 sequence (whole entry): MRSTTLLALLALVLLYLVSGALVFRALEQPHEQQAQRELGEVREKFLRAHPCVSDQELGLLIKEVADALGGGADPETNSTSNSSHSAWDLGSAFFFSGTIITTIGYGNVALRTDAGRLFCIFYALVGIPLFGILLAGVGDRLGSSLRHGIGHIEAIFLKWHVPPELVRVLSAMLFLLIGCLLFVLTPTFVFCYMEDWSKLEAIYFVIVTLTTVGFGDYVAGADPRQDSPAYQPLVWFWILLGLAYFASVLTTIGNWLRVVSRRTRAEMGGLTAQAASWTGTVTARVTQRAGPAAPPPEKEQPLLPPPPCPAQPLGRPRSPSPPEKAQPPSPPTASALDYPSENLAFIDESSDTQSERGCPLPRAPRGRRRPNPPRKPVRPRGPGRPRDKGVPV

Mus musculus [7] = experiment: Antinociceptive activity in CD1 mouse assessed as increase in thermal-stimulus induced paw withdrawal latency at 60 mg/kg, sc measured after 30 mins by hot plate method relative to control; format: functional
Procedure, shortened: (§2)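 Male CD1 mice (20-25 g), n=8 per group, given 60 mg/kg s.c. After 5 min acclimatization on a plate at room temperature, mice were placed on a 52 °C hotplate. Latency to forepaw or hindpaw licking or hindpaw flicking was recorded, with a 30 s cut-off. Latency was taken after two consecutive stable baselines, then 30 and 45 min post-dose. Effect = (postdrug − predrug latency)/predrug latency ×100.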

Mus musculus [8] = experiment: Antinociceptive activity in CD1 mouse assessed as increase in thermal-stimulus induced paw withdrawal latency at 60 mg/kg, sc measured after 45 mins by hot plate method relative to control; format: functional; procedure, shortened: as §2
Mus musculus [9] = experiment: Antinociceptive activity in wild-type C57Bl/6J mouse assessed as increase in thermal-stimulus induced paw withdrawal latency at 60 mg/kg, sc measured after 30 mins by hot plate method relative to control; format: functional
Procedure, shortened: (§3)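 TREK-1−/− and wild-type C57Bl/6J littermates came from heterozygous crosses, n=7. Dose was 60 mg/kg s.c. The 52 °C hotplate measured paw-lick latency, 30 s cut-off, with baseline from two stable pre-dose latencies.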

Mus musculus [10] = experiment: Antinociceptive activity in wild-type C57Bl/6J mouse assessed as increase in thermal-stimulus induced paw withdrawal latency at 60 mg/kg, sc measured after 45 mins by hot plate method relative to control; format: functional; procedure, shortened: as §3
Mus musculus [11] = experiment: Antinociceptive activity in TREK1 deficient C57Bl/6J mouse assessed as increase in thermal-stimulus induced paw withdrawal latency at 60 mg/kg, sc measured after 30 mins by hot plate method relative to control; format: functional; procedure, shortened: as §3
Mus musculus [12] = experiment: Antinociceptive activity in TREK1 deficient C57Bl/6J mouse assessed as increase in thermal-stimulus induced paw withdrawal latency at 60 mg/kg, sc measured after 45 mins by hot plate method relative to control; format: functional; procedure, shortened: as §3
Mus musculus [13] = experiment: In vivo activation of TREK1 in C57Bl/6J mouse assessed as increase in thermal-stimulus induced paw withdrawal latency at 60 mg/kg, sc measured after 30 mins by hot plate method relative to control; format: functional; procedure, shortened: as §3
Mus musculus [14] = experiment: In vivo activation of TREK1 in C57Bl/6J mouse assessed as increase in thermal-stimulus induced paw withdrawal latency at 60 mg/kg, sc measured after 45 mins by hot plate method relative to control; format: functional; procedure, shortened: as §3
[15] = target: T3, Potassium channel subfamily K member 10 (Homo sapiens) (UniProt P57789); experiment: Agonist activity at TREK-2 (unknown origin) expressed in HEK293 cells assessed as increase in K+ current at 100 uM measured at +60 mV by whole-cell patch clamp method relative to control; format: cell-based
T3 sequence (whole entry): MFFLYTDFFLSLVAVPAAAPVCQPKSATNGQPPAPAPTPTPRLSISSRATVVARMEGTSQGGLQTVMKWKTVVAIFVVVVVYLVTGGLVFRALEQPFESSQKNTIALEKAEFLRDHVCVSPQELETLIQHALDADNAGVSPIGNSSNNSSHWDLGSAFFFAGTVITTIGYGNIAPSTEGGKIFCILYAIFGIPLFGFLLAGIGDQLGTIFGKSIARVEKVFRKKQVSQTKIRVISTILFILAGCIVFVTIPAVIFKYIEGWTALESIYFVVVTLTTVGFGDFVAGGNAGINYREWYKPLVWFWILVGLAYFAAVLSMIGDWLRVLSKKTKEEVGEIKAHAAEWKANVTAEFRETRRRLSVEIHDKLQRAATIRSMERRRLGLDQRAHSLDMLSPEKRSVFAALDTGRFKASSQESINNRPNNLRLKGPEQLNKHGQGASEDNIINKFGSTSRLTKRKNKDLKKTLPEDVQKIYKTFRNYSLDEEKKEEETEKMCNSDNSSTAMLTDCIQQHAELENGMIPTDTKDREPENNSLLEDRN

Liver [16] = experiment: Drug level in rat liver microsomes treated with at 40 mM (E)-ethyl 2-cyano-3-(furan-3-yl)acrylate measured after 24 hrs by HPLC analysis; format: ADME, microsome; conditions: 40000 µM; procedure, shortened: as §1

Sequence of Potassium channel subfamily K member 9 (Homo sapiens) (Q9NPC2 whole entry): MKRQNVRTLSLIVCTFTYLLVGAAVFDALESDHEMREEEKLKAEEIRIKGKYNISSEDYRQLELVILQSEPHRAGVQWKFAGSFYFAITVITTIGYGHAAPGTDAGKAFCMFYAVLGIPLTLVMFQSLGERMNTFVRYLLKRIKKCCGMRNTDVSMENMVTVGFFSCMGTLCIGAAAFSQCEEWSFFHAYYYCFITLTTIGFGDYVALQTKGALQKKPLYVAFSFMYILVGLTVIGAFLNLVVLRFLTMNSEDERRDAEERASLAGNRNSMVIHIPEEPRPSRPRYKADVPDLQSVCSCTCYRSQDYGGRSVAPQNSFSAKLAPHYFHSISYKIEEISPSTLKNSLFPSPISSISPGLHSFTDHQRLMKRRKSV

fold change (FC) [1]	fold change (FC) [2]	Drug metabolism (Liver [4])	fold change (FC) [5]	fold change (FC) [6]	fold change (FC) [15]	Drug metabolism (Liver [16])	SMILES	inhibition in vivo at 10 mg/kg (Mus musculus [3]) [%]	Activity (Mus musculus [7]) [%]	Activity (Mus musculus [8]) [%]	Activity (Mus musculus [9]) [%]	Activity (Mus musculus [10]) [%]	Activity (Mus musculus [11]) [%]	Activity (Mus musculus [12]) [%]	Activity (Mus musculus [13]) [%]	Activity (Mus musculus [14]) [%]
1.18	2.44	Metabolite_Detected					N#C/C(=C\c1cc2ccccc2[nH]1)C(=O)O	25.8								
4.53	1.43		1	1.1	1.8	Metabolite_Detected	N#C/C(=C\c1ccoc1)C(=O)O	30.7	56.4	119.5	121.2	93.5	78.1	75.4	36.6	19
